What all share (format): ADME, organism-based
Series [1] can be described thus: Cmax in HIV-negative human at 400 mg, po administered as single dose. Set-up: dose 400 mg, route oral. Particulars: in vivo. A digest of the protocol: (§1)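 Period 1 of two crossover studies in healthy male volunteers: single 400 mg oral raltegravir alone. Plasma sampled 0–72 h postdose and assayed by validated reverse-phase HPLC-MS/MS (LLOQ 2 ng/ml, linear to 1,000 ng/ml), converted to nM (MW 444.4). Cmax by inspection; C12h from the nominal 12 h sample; AUC0–∞ by linear/log trapezoidal plus extrapolation from the last concentration/β.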

Series [2] is described as follows: AUC (0 to infinity) in HIV-negative human at 400 mg, po administered as single dose. Further details: dose 400 mg, time infinity, route oral. Particulars: plasma. A digest of the protocol:
as §1

Series [3] in a line: Trough plasma concentration at 12 hrs in HIV-negative human at 400 mg, po administered as single dose. Particulars: read-out: Cmin. A digest of the protocol:
as §1

The nature of series [4]: Terminal half life in HIV-negative human at 400 mg, po administered as single dose followed by 4 days wash out period followed by efavirenz dosing at 600 mg, po bid for 14 days coadministered with compound at 400 mg, po on day 12. Conditions: in vivo, in the assay text read “po qd for 14 days” for “po bid for 14 days”, read-out: beta t1/2 (converted). The essentials:
(§2)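 Healthy male volunteers; plasma raltegravir measured by validated reverse-phase HPLC-MS/MS (LLOQ 2 ng/ml, linear 2 to 1,000 ng/ml) and converted to nM. Each subject's profile was fit to a biexponential model (weighting 1/(predicted concentration)², Gauss-Newton minimization), with α-phase onset set by inspection. Phase t1/2 = ln(2)/α or β. Median differences were estimated by Hodges-Lehman with 90% CI.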

Series [5] can be described thus: Primary phase half life in HIV-negative human at 400 mg, po administered as single dose followed by 4 days wash out period followed by efavirenz dosing at 600 mg, po bid for 14 days coadministered with compound at 400 mg, po on day 12. Particulars: in vivo, in the assay text read “po qd for 14 days” for “po bid for 14 days”, read-out: alphat1/2 (converted). A digest of the protocol: as §2

A short description of series [6]: Cmax in HIV-negative human at 400 mg, po administered as single dose followed by 4 days wash out period followed by efavirenz dosing at 600 mg, po bid for 14 days coadministered with compound at 400 mg, po on day 12. Set-up: dose 400 mg, route oral. Particulars: in vivo, in the assay text read “po qd for 14 days” for “po bid for 14 days”. A digest of the protocol: (§3)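 Efavirenz 600 mg orally once daily at bedtime for 14 days, with a single 400 mg oral raltegravir (double-blind vs placebo) alongside on day 12. Healthy males, all doses taken fasted. Plasma sampled at 0–72 h postdose as in the ritonavir study, but at 36 h instead of 32 h, and quantified by HPLC-MS/MS. Cmax by inspection; C12h at nominal 12 h; AUC0–∞ by linear/log trapezoidal plus extrapolation.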

Series [7] is described as follows: AUC (0 to infinity) in HIV-negative human at 400 mg, po administered as single dose followed by 4 days wash out period followed by efavirenz dosing at 600 mg, po bid for 14 days coadministered with compound at 400 mg, po on day 12. Further details: dose 400 mg, route oral, time infinity. Conditions: plasma, in the assay text read “po qd for 14 days” for “po bid for 14 days”. A digest of the protocol:
as §3

A short description of series [8]: Trough plasma concentration at 12 hrs in HIV-negative human at 400 mg, po administered as single dose followed by 4 days wash out period followed by efavirenz dosing at 600 mg, po bid for 14 days coadministered with compound at 400 mg, po on day 12. Conditions: in the assay text read “po qd for 14 days” for “po bid for 14 days”, read-out: Cmin. The essentials:
as §3

A short description of series [9]: Terminal half life in HIV-negative human at 400 mg, po administered as single dose followed by 4 days wash out period followed by ritonavir dosing at 100 mg, po bid for 16 days coadministered with compound at 400 mg, po on day 14. Conditions: in vivo, read-out: beta t1/2 (converted). The essentials: as §2
Series [10] in a line: Primary phase half life in HIV-negative human at 400 mg, po administered as single dose followed by 4 days wash out period followed by ritonavir dosing at 100 mg, po bid for 16 days coadministered with compound at 400 mg, po on day 14. Particulars: in vivo, read-out: alphat1/2 (converted). The essentials: as §2
Series [11] in a line: Tmax in HIV-negative human at 400 mg, po administered as single dose followed by 4 days wash out period followed by […] coadministered with compound at 400 mg, po on day 14. Conditions: in vivo.
Series [12] can be described thus: Cmax in HIV-negative human at 400 mg, po administered as single dose followed by 4 days wash out period followed by […] coadministered with compound at 400 mg, po on day 14. Set-up: dose 400 mg, route oral. Particulars: in vivo.
Series [13] can be described thus: AUC (0 to infinity) in HIV-negative human at 400 mg, po administered as single dose followed by 4 days wash out period followed by […] coadministered with compound at 400 mg, po on day 14. Set-up: dose 400 mg, time infinity, route oral. Particulars: plasma.
A short description of series [14]: Trough plasma concentration at 12 hrs in HIV-negative human at 400 mg, po administered as single dose followed by 4 days wash out period followed by ritonavir dosing at 100 mg, po bid […] coadministered with compound at 400 mg, po on day 14. Conditions: read-out: Cmin. The essentials: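 In healthy young males, ritonavir 100 mg twice daily for 14 days, with a single 400 mg oral raltegravir (double-blind vs placebo) given with the morning dose on day 14. All doses followed a moderate-fat meal. Cmax and Tmax by inspection at nominal times; C12h from the 12 h sample; AUC0–∞ by trapezoidal sum plus extrapolation.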

The nature of series [15]: Terminal half life in HIV-negative human at 400 mg, po administered as single dose. Particulars: in vivo, read-out: beta t1/2 (converted). A digest of the protocol: as §2
A short description of series [16]: Primary phase half life in HIV-negative human at 400 mg, po administered as single dose. Particulars: in vivo, read-out: alphat1/2 (converted). A digest of the protocol: as §2

Take `Cc1nnc(C(=O)NC(C)(C)c2nc(C(=O)NCc3ccc(F)cc3)c(O)c(=O)n2C)o1` [RALTEGRAVIR]: the figures for the Cmax in series [1], in series [6] and in series [12] were 9.57 µM, 6.45 µM and 7.23 µM, respectively. In addition, the figures for the area under the curve AUC(0-inf) in series [2], in series [7] and in [13] were 22.9 µM·h, 18.1 µM·h and 19.3 µM·h, respectively. The concentration at 12 h in series [3] was found to be 0.0771 µM; in [8], 0.0625 µM; in series [14], 0.0765 µM. Moreover, the half-life in series [4] was 9.1 h; in [5] it was 0.95 h; in series [9], 10 h; in series [10], 0.97 h; in [15], 10.8 h; in series [16], 0.98 h. The Tmax in [11] was 2 h.
